# Source: ChEMBL document CHEMBL3872208, “Synthesis and pharmacological characterization of novel N-(trans-4-(2-(4-(benzo[d]isothiazol-3-yl)piperazin-1-yl)ethyl)cyclohexyl)amides as potential multireceptor atypical antipsychotics” (Eur J Med Chem, 2016)
# Activity calls are given as the source filed them. No cut-off for these calls is given here.
# Legend:
# [1] = target: 5-hydroxytryptamine receptor 2A (Homo sapiens, UniProt P28223); assay: Displacement of [3H]ketanserin from recombinant human 5-HT2A receptor expressed in HEK293 cell membranes after 60 mins by scintillation counting method
# [2] = test system: Rattus norvegicus; assay: Antipsychotic activity in Sprague-Dawley rat assessed as inhibition of conditioned avoidance behavior at 1.0 to 2.0 mg/kg, ip administered as single dose measured after 1 hr; type: functional, organism-based
# Outline: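 Male SD rats (150–180 g, 6 per group) trained in automated shuttle-boxes; only rats exceeding 80% avoidance were used. Single i.p. dose of 1.0 or 2.0 mg/kg given 1 h before a 20-trial session. Read-out is percentage of avoidance (mean ± SEM, n = 6), compared with the vehicle group.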
# [3] = target: T1, Muscarinic acetylcholine receptor M1 (Homo sapiens, UniProt P11229); assay: Displacement of [3H]pirenzepine from recombinant human M1 receptor expressed in CHO cell membranes at 1 uM after 60 mins by scintillation counting method relative to control; conditions: CHO cell membranes expressing recombinant human M1 receptor, probe [3H]pirenzepine
# T1 sequence (P11229 whole entry): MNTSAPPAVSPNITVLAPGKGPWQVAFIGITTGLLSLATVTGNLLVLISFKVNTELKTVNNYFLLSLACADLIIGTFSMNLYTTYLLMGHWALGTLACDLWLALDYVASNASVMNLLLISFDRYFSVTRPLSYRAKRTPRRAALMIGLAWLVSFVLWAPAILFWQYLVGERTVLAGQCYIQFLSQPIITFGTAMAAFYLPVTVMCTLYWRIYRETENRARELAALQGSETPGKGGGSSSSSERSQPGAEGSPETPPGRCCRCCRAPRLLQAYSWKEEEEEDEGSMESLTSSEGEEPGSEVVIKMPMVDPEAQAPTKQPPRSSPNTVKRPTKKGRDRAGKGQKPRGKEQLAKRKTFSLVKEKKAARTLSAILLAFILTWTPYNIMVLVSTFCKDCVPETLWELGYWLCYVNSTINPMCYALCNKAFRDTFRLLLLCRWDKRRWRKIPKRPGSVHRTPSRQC
# Outline: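 Nonspecific binding defined with […]. Filtered on PEI-soaked GF/B and scintillation counted. Expressed as percent inhibition of control specific binding at a single test concentration.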
# [4] = target: T2, D(3) dopamine receptor (Homo sapiens, UniProt P35462); assay: Antagonistic activity at D3 receptor (unknown origin) expressed in cell membranes assessed as inhibition of quinpirole-induced response after 40 mins by [35S]GTPgammaS binding assay; type: functional
# Outline: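 Membranes (20 mg membrane protein as printed) incubated 40 min at 30 °C in 50 mM Tris pH 7.4, 5 mM MgCl2, 1 mM EDTA, 100 mM NaCl, 1 mM DTT. Mix contained 0.1 nM [35S]GTPγS, GDP, quinpirole as agonist and varied compound concentrations. Nonspecific binding was taken with Gpp(NH)p. Reaction stopped with ice-cold buffer, then GF/C filtration and scintillation counting. Mean IC50 from two experiments, eight concentrations in duplicate.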
# [5] = target: T2, D(3) dopamine receptor; assay: Agonist activity at D3 receptor (unknown origin) expressed in cell membranes after 40 mins by [35S]GTPgammaS binding assay; type: functional
# [6] = target: T3, 5-hydroxytryptamine receptor 1A (Homo sapiens, UniProt P08908); assay: Antagonistic activity at 5-HT1A receptor (unknown origin) expressed in CHOK1 cells co-expressing G-alpha 15 assessed as inhibition of serotonin-induced calcium flux by Fluo-4 based FLIPR assay; type: functional, cell-based, CHO-K1
# T3 sequence (P08908 whole entry): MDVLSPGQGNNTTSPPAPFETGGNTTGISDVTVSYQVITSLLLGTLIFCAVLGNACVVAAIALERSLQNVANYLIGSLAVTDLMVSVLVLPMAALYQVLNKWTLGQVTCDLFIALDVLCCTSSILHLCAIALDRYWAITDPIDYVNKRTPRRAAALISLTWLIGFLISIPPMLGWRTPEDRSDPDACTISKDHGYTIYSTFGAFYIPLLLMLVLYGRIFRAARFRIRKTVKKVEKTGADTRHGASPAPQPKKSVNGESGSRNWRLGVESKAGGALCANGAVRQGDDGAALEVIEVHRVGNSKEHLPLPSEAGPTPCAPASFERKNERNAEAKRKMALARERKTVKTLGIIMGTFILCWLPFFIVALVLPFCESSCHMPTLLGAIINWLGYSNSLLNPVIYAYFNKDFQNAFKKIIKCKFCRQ
# [7] = Cmax in Sprague-Dawley rat brain at 0.5 mg/kg, iv administered as single dose by LC-MS/MS analysis; type: ADME, organism-based; set-up: dose 0.5 mg/kg, route intravenous
# Outline: (§1)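 Male SD rats, single dose: 0.5 mg/kg i.v. or 2.0 mg/kg p.o. Vehicle is 5% DMSO, 10% Solutol HS 15 and 85% PBS. Heparinized blood is sampled at 5, 15 and 30 min and at 1, 2, 4, 8 and 24 h after dosing. Plasma is reported in ng/mL and brain in ng/g. F is derived from the p.o. and i.v. arms.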
# [8] = Cmax in Sprague-Dawley rat plasma at 2.0 mg/kg, po administered as single dose by LC-MS/MS analysis; type: ADME, organism-based; set-up: dose 2 mg/kg, route oral; outline: as §1
# [9] = Half life in Sprague-Dawley rat plasma at 0.5 mg/kg, iv administered as single dose by LC-MS/MS analysis; type: ADME, organism-based; outline: as §1
# [10] = Half life in Sprague-Dawley rat brain at 0.5 mg/kg, iv administered as single dose by LC-MS/MS analysis; type: ADME, organism-based; outline: as §1
# [11] = Half life in Sprague-Dawley rat plasma at 2.0 mg/kg, po administered as single dose by LC-MS/MS analysis; type: ADME, organism-based; outline: as §1
# [12] = Half life in Sprague-Dawley rat brain at 2 mg/kg, po administered as single dose by LC-MS/MS analysis; type: ADME, organism-based; outline: as §1
# [13] = AUC (0 to t) in Sprague-Dawley rat plasma at 0.5 mg/kg, iv administered as single dose by LC-MS/MS analysis; type: ADME, organism-based; outline: as §1
# [14] = Apparent clearance in Sprague-Dawley rat plasma at 0.5 mg/kg, iv administered as single dose by LC-MS/MS analysis; type: ADME, organism-based; conditions: read-out: CL(app) (converted); outline: as §1
# [15] = Oral bioavailability in Sprague-Dawley rat plasma at 2 mg/kg administered as single dose by LC-MS/MS analysis; type: ADME, organism-based; outline: as §1
# [16] = Oral bioavailability in Sprague-Dawley rat brain at 2 mg/kg administered as single dose by LC-MS/MS analysis; type: ADME, organism-based; outline: as §1
# [17] = Ratio of AUC (0 to t) in Sprague-Dawley rat brain to plasma at 2 mg/kg, po; type: ADME, organism-based; conditions: brain and plasma, read-out: Ratio AUC
# Outline: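 Male Sprague-Dawley rats given the test compound once orally at 2.0 mg/kg. Vehicle was 5% DMSO, 10% Solutol HS 15 and 85% PBS. Heparinized blood sampled at 5, 15, 30 min and 1, 2, 4, 8, 24 h after dosing; brain concentrations also measured (ng/g). Ratio is brain AUC0-t over plasma AUC0-t.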
# [18] = target: Voltage-gated inwardly rectifying potassium channel KCNH2 (Homo sapiens, UniProt Q12809)
# [19] = target: T4, 5-hydroxytryptamine receptor 1A (Homo sapiens) (UniProt P08908); conditions: CHO-K1, 10 uM
# T4 sequence (whole entry): T3 sequence (P08908 whole entry)
# T2 sequence (P35462 whole entry): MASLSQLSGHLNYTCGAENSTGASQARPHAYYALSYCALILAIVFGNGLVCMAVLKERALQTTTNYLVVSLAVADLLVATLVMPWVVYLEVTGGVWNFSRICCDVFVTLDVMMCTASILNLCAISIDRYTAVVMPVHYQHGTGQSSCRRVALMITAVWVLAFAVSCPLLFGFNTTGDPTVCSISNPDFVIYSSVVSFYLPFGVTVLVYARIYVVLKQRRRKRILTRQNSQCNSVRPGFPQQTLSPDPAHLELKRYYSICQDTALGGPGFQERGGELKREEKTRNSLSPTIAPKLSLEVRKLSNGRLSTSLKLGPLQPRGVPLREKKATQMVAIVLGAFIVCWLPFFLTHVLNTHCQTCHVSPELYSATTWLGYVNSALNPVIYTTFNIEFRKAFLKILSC
# Sequence of 5-hydroxytryptamine receptor 2A (P28223 whole entry): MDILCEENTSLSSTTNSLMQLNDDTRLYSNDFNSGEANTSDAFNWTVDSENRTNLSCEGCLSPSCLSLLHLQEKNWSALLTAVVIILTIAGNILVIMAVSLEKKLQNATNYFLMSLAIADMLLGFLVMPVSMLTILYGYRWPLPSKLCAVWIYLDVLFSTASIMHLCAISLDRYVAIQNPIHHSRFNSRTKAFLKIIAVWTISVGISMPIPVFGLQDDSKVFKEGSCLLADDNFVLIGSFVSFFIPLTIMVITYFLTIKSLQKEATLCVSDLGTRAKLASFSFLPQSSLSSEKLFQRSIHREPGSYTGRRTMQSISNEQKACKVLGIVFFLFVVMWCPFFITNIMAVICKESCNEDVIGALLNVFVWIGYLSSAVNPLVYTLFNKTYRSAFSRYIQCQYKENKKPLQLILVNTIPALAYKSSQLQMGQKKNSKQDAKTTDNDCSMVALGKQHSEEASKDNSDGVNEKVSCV
# Sequence of Voltage-gated inwardly rectifying potassium channel KCNH2 (Q12809 whole entry): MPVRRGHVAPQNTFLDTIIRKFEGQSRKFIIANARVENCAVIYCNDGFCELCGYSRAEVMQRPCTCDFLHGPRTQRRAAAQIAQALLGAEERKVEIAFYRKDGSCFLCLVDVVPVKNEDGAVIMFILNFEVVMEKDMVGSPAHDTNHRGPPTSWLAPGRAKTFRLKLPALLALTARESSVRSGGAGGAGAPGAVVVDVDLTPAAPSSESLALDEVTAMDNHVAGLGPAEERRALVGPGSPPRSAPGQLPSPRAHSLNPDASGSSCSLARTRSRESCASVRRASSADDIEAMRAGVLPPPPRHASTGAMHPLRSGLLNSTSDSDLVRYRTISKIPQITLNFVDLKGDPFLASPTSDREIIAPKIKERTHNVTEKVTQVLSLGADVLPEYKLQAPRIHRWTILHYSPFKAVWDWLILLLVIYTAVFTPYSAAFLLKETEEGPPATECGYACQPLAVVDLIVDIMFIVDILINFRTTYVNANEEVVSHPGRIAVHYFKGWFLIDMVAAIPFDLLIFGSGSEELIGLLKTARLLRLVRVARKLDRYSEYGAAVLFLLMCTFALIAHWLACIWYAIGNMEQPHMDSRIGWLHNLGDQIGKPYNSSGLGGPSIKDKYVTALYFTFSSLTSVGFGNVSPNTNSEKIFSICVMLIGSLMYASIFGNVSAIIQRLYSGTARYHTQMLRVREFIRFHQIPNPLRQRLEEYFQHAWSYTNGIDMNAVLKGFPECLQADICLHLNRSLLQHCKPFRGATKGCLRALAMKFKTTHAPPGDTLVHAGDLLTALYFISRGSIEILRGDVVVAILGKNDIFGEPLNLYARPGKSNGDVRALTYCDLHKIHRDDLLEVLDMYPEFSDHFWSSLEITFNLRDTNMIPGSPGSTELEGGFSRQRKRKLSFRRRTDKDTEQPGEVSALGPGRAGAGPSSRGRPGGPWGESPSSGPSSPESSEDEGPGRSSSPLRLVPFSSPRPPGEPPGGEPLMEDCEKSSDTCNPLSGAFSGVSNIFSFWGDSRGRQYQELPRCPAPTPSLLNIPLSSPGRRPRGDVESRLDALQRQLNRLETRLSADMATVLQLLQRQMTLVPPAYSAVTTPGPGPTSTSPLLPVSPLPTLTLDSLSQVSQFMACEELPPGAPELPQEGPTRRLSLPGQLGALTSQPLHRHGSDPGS
smiles,measurement,setting,value
O=C(N[C@H]1CC[C@H](CCN2CCN(c3nsc4ccccc34)CC2)CC1)c1ccco1,Ki,[1],0.23 nM
same,inhibition,[2],Active
same,"inhibition at 1 h, 1 µM",[3],50.6%
same,IC50,[4],1.39 nM
same,EC50,[5],> 10000 nM
same,IC50,[6],46.1 nM
same,Cmax,[7],259 ng/mL
same,Cmax,[8],18.4 ng/mL
same,half-life,[9],0.8 h
same,half-life,[10],15.8 h
same,half-life,[11],1.7 h
same,half-life,[12],16.3 h
same,AUC(0-t),[13],106 ng·h/mL
same,clearance,[14],76.7 mL/min/kg
same,bioavailability,[15],13%
same,bioavailability,[16],20.7%
same,Kp,[17],16.1
same,IC50,[18],2110 nM
same,inhibition,[19],115%
